Assay results taken from paper PMC5217177 (Journal of natural products, 2016).
“Also recorded” adds a separate entry of the source.

Legend:
[1] = system: Bacillus subtilis ATCC 6633; assay: MIC determination, broth dilution in 96-well plates; format: cell-based; settings: LB medium, 28–37 °C, 16–48 h, OD600 read-out, max conc ~10 μg/mL
In short: (§1)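 Starter cultures were grown 16 h at 37 °C and 250 rpm, then diluted in medium to OD600 ~0.1. Test compound was serially diluted in DMSO, with DMSO alone as the negative control. Positive controls were kanamycin for the bacteria and amphotericin B for the yeast. Plates were shaken at 160 rpm during incubation. OD600 was normalized to vehicle wells, and the lowest inhibitory concentration was taken as the MIC.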

[2] = system: Salmonella enterica ATCC 10708; assay: as above; format: cell-based; settings: nutrient broth, 28–37 °C, 16–48 h, OD600 read-out, max conc ~10 μg/mL
In short: as §1

[3] = system: Escherichia coli ATCC 12435; assay: as above; format: cell-based; settings: LB medium, 28–37 °C, 16–48 h, OD600 read-out, max conc ~10 μg/mL
In short: as §1

[4] = system: Saccharomyces cerevisiae ATCC 204508; assay: as above; format: cell-based; settings: YAPD medium, 28–37 °C, 16–48 h, OD600 read-out, max conc ~10 μg/mL
In short: as §1

[5] = Stability under acidic conditions; format: physicochemical; settings: observed during HPLC purification with TFA; UV/Vis monitoring
Gram-positive strains = assay: Antibacterial activity, comparisons across the tested strains; format: cell-based; settings: from MIC of Table 3
[6] = system: two human cancer cell lines; assay: Cytotoxicity, comparison across PC3 and A549; format: cell-based; settings: PC3 and A549, 48 h
[7] = system: S. aureus and B. subtilis; settings: cited from earlier work

Substance | MIC, B. subtilis [1] [mg/L] | MIC, S. enterica [2] [mg/L] | MIC, E. coli [3] [mg/L] | MIC, S. cerevisae [4] [mg/L] | stability under acidic conditions [5] | fold more potent than actinomycin Y3 (antibacterial) (Gram-positive strains) [fold] | fold change in EC50 compared to actinomycin D (less potent) [6] | antibacterial activity based on zones of inhibition [7]
actinomycin Y3 | >9.33 | >9.33 | >9.33 | >9.33 |  |  |  | 
actinomycin Y6 [Compound 1] | 0.59 | >9.46 | >9.46 | 9.46 | not stable under acidic conditions; also recorded: unstable under acidic condition | ≥ 9 | 278–355 fold | 
actinomycin Y4 | >9.32 | >9.32 | >9.32 | >9.32 |  |  |  | 
actinomycin Y5 |  |  |  |  |  |  |  | modest antibacterial activity
